Source: ChEMBL document CHEMBL4376814, “Novel cyclin-dependent kinase 9 (CDK9) inhibitor with suppression of cancer stemness activity against non-small-cell lung cancer” (Eur J Med Chem, 2019)
Active and inactive are the calls of the source. No cut-off for these calls is given here.

Assays:
[1] = molecular target: Tyrosine-protein kinase CSK (Homo sapiens) (UniProt P41240); assay: Inhibition of recombinant full-length human CSK at 1 uM using poly(Glu, Tyr) 4:1 as substrate measured after 40 mins in presence of [gamma33P]ATP by scintillation counting method relative to control
Outline: (§1)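 Single-point inhibition at 1 µM was measured in the Eurofins KinaseProfiler panel. Values are the mean of two independent experiments.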

[2] = molecular target: Serine/threonine-protein kinase 3 (Homo sapiens) (UniProt Q13188); assay: Inhibition of recombinant human MST2 (2 to end residues) at 1 uM using myelin basic protein as substrate measured after 40 mins in presence of [gamma33P]ATP by scintillation counting method relative to control
[3] = tested on: Serine/threonine-protein kinase Nek4 (Homo sapiens), P51957 [P225A]; assay: Inhibition of recombinant full-length human NEK4 P225A mutant at 1 uM using myelin basic protein as substrate measured after 40 mins in presence of [gamma33P]ATP by scintillation counting method relative to control
[4] = Intrinsic clearance in Beagle dog liver microsomes at 2 uM in presence of NADPH measured up to 1 hr by HPLC analysis; format: ADME, Canis lupus familiaris, Microsome
[5] = molecular target: Serine/threonine-protein kinase 32C (Homo sapiens) (UniProt Q86UX6); assay: Inhibition of recombinant full-length human STK32C at 1 uM using casein as substrate measured after 120 mins in presence of [gamma33P]ATP by scintillation counting method relative to control
A549 = assay: Induction of apoptosis in human A549 cells assessed as increase in cleaved caspase 3 expression at 0.25 to 1 uM after 24 hrs by Western blot analysis; format: functional, cell-based
Outline: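 A549 or H1299 cells exposed to the indicated concentrations for 24 h. Protein extracts then immunoblotted for apoptosis-pathway proteins (Bcl2, Bim, cleaved caspase 3).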

[6] = molecular target: Cyclin-dependent kinase 9 (Homo sapiens) (UniProt P50750); details: A549, 0.25 to 1 uM
[7] = molecular target: Tribbles homolog 2 (Homo sapiens) (UniProt Q92519); assay: Inhibition of recombinant full-length human TRB2 at 1 uM using RRRFRPASPLRGPPK as substrate measured after 120 mins in presence of [gamma33P]ATP by scintillation counting method relative to control
[8] = molecular target: Protein kinase C beta type (Homo sapiens) (UniProt P05771); assay: Inhibition of recombinant human PKCbeta2 (2 to end residues) at 1 uM using histone H1 as substrate measured after 40 mins in presence of [gamma33P]ATP by scintillation counting method relative to control
[9] = molecular target: Ribosomal protein S6 kinase alpha-6 (Homo sapiens) (UniProt Q9UK32); assay: Inhibition of recombinant full-length human Rsk4 at 1 uM using LRRASLG as substrate measured after 40 mins in presence of [gamma33P]ATP by scintillation counting method relative to control
NCI-H1299 [10] = assay: Induction of apoptosis in human H1299 cells assessed as viable cells at 1 uM after 48 hrs by AnnexinV-FITC/PI staining-based flow cytometric analysis (reference value: 97.1%); format: functional; details: NCI-H1299, 48 h, read-out: Activity
[11] = molecular target: Serine/threonine-protein kinase VRK2 (Homo sapiens) (UniProt Q86Y07); assay: Inhibition of recombinant human VRK2 (1 to 336 residues) at 1 uM using casein as substrate measured after 40 mins in presence of [gamma33P]ATP by scintillation counting method relative to control
[12] = tested on: Serine/threonine-protein kinase Sgk2 (Homo sapiens), Q9HBY8 [S416D]; assay: Inhibition of recombinant human SGK2 S416D mutant (54 to end residues) at 1 uM using GRPRTSSFAEGKK as substrate measured after 40 mins in presence of [gamma33P]ATP by scintillation counting method relative to control
NCI-H1299 [13] = assay: Inhibition of tumorsphere formation in human H1299 cells assessed as decrease in number of spheres at 0.25 to 1 uM after 2 weeks by microscopic analysis; format: functional, cell-based
[14] = tested on: Discoidin domain-containing receptor 2 (Homo sapiens), Q16832 [UNDEFINED MUTATION]; assay: Inhibition of recombinant human DDR2 S642A mutant (467 to end residues) at 1 uM using KKSRGDYMTMQIG as substrate measured after 40 mins in presence of [gamma33P]ATP by scintillation counting method relative to control
[15] = molecular target: TRAF2 and NCK-interacting protein kinase (Homo sapiens) (UniProt Q9UKE5); assay: Inhibition of human TNIK (1 to 367 residues) at 1 uM using RLGRDKYKTLRQIRQ as substrate measured after 40 mins in presence of [gamma33P]ATP by scintillation counting method relative to control
Outline: (§2)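 Percent inhibition of kinase activity at a single compound concentration, measured by the outsourced Eurofins KinaseProfiler panel. Values are the mean of two independent experiments.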

[16] = molecular target: Mitogen-activated protein kinase 1 (Homo sapiens) (UniProt P28482); assay: Inhibition of recombinant full-length human MAPK1 at 1 uM using MBP as substrate measured after 40 mins in presence of [gamma33P]ATP by scintillation counting method relative to control
[17] = molecular target: Tyrosine-protein kinase Fyn (Homo sapiens) (UniProt P06241); assay: Inhibition of recombinant full-length human Fyn at 1 uM using KVEKIGEGTYGVVYK as substrate measured after 40 mins in presence of [gamma33P]ATP by scintillation counting method relative to control
[18] = molecular target: Ribosomal protein S6 kinase alpha-3 (Homo sapiens) (UniProt P51812); assay: Inhibition of recombinant full-length human Rsk3 at 1 uM using KKKNRTLSVA as substrate measured after 40 mins in presence of [gamma33P]ATP by scintillation counting method relative to control; outline: as §1
[19] = molecular target: Rho-associated protein kinase 2 (Homo sapiens) (UniProt O75116); assay: Inhibition of human ROCK2 (11 to 552 residues) at 1 uM using KEAKEKRQEQIAKRRRLSSLRASTSKSGGSQK as substrate measured after 40 mins in presence of [gamma33P]ATP by scintillation counting method relative to control
Outline: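 Percent inhibition at 1 µM was measured by the contract KinaseProfiler service (Eurofins) on the human kinase. Values are the mean of two independent experiments.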

[20] = molecular target: Insulin-like growth factor 1 receptor (Homo sapiens) (UniProt P08069); assay: Inhibition of recombinant human IGF1R (959 to end residues) at 1 uM using KKKSPGEYVNIEFG as substrate measured after 40 mins in presence of [gamma33P]ATP by scintillation counting method relative to control
[21] = molecular target: CDK4/Cyclin D3 (Homo sapiens) (UniProt P11802+P30281); assay: Inhibition of recombinant full-length human CDK4/cyclinD3 at 1 uM using Rb fragment as substrate measured after 40 mins in presence of [gamma33P]ATP by scintillation counting method relative to control; format: protein-complex assay; outline: as §2
[22] = molecular target: Tyrosine-protein kinase ZAP-70 (Homo sapiens) (UniProt P43403); assay: Inhibition of recombinant full-length human ZAP-70 at 1 uM using poly(Glu, Tyr) 4:1 as substrate measured after 40 mins in presence of [gamma33P]ATP by scintillation counting method relative to control
Sequence of Tyrosine-protein kinase ZAP-70 (Homo sapiens) (P43403 whole entry): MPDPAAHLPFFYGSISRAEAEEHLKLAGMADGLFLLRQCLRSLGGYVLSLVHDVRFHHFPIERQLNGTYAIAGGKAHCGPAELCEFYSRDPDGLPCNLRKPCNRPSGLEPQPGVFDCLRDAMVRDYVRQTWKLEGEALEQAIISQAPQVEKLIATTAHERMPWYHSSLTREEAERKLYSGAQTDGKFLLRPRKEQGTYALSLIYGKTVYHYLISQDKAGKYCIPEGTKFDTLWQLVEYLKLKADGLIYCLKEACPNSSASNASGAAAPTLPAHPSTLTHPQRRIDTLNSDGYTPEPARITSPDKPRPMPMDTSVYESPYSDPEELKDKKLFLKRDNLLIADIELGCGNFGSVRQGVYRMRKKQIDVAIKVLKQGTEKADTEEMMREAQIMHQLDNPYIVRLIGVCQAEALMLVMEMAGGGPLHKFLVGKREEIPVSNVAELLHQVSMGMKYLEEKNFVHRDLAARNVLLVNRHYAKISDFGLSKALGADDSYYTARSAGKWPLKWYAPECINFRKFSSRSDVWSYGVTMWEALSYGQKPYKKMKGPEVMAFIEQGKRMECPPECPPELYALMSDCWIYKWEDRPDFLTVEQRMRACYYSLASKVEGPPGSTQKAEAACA

Sequence of Serine/threonine-protein kinase Sgk2 (Homo sapiens), Q9HBY8 [S416D] (Q9HBY8 1-367 with tags or gaps S416D): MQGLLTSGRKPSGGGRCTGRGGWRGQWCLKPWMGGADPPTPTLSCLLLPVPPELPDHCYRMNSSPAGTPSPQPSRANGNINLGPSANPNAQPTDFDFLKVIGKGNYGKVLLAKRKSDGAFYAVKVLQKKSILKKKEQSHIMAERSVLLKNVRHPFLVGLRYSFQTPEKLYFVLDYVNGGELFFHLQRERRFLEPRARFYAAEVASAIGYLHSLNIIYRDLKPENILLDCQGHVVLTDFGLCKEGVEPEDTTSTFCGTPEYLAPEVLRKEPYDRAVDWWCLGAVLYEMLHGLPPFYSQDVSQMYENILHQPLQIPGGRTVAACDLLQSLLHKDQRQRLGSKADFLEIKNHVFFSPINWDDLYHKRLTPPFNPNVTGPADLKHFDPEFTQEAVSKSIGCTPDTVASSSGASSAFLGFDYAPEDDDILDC
Sequence of Rho-associated protein kinase 2 (Homo sapiens) (O75116 whole entry, looked up, the tested form may be a part): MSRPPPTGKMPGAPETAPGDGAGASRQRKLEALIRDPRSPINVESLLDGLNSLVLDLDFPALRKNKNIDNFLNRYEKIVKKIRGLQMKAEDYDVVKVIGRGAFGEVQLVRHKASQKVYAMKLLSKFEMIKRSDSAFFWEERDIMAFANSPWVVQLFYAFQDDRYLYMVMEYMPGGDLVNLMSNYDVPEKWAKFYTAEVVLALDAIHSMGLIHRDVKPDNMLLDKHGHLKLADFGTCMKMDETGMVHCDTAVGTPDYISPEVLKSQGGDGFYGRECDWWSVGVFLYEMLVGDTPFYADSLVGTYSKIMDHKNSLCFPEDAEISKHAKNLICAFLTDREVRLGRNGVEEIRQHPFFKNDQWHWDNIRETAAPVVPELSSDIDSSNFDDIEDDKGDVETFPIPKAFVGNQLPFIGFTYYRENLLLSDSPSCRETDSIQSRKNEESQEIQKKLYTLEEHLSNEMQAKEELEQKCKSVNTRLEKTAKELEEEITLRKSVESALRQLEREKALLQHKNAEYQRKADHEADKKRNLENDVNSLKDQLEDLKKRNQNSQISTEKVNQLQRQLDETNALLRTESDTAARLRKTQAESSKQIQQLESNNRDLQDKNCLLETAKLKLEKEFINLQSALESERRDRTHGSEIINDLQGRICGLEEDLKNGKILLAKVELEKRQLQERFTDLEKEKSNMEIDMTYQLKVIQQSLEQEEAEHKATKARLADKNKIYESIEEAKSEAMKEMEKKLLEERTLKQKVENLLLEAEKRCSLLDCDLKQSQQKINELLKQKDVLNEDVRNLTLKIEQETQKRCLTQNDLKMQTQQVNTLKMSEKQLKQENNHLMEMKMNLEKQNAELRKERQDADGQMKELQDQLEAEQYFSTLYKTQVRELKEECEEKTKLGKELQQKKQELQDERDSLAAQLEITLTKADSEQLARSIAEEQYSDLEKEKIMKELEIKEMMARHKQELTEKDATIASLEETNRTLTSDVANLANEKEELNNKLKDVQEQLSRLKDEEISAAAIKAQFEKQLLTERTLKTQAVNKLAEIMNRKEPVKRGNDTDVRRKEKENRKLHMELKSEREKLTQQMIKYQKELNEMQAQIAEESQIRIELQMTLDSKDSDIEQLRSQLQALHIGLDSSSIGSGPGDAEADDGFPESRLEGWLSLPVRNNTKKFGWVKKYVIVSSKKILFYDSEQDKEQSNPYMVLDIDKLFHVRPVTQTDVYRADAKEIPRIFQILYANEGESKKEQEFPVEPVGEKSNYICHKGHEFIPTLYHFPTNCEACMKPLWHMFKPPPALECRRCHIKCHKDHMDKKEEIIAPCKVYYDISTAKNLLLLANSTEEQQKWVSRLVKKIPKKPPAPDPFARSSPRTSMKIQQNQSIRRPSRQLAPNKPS
Sequence of Mitogen-activated protein kinase 1 (Homo sapiens) (P28482 whole entry): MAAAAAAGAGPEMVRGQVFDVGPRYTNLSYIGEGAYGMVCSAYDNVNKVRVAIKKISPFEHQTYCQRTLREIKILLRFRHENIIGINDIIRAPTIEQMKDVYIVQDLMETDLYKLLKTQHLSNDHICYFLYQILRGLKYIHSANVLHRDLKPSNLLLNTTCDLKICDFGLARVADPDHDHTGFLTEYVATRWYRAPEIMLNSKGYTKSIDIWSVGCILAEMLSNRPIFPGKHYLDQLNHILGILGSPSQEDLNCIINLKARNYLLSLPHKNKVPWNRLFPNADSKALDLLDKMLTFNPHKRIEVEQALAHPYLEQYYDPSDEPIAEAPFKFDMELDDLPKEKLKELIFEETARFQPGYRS
Sequence of Tribbles homolog 2 (Homo sapiens) (Q92519 whole entry): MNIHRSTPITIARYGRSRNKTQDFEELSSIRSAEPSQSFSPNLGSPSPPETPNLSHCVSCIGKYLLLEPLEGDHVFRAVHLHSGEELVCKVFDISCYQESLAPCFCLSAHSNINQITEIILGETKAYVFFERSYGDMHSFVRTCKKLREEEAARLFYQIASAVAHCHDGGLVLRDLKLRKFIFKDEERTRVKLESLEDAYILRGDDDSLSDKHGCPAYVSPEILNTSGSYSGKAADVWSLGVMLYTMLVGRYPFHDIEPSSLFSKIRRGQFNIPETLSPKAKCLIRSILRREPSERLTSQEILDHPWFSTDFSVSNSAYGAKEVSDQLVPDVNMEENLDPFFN
Sequence of Tyrosine-protein kinase CSK (Homo sapiens) (P41240 2-450 limits assumed): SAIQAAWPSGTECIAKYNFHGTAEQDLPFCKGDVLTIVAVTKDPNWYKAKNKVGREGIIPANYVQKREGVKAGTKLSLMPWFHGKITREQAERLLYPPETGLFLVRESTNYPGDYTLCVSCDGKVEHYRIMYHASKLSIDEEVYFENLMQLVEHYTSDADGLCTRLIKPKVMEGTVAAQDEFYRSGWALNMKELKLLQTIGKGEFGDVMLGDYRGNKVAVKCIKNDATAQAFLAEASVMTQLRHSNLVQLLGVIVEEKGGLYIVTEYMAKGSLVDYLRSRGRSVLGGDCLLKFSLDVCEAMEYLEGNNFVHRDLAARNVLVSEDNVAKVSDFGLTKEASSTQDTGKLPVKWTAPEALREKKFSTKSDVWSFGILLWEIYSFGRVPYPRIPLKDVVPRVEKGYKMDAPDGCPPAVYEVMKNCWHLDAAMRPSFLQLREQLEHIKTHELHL
Sequence of Ribosomal protein S6 kinase alpha-6 (Homo sapiens) (Q9UK32 whole entry): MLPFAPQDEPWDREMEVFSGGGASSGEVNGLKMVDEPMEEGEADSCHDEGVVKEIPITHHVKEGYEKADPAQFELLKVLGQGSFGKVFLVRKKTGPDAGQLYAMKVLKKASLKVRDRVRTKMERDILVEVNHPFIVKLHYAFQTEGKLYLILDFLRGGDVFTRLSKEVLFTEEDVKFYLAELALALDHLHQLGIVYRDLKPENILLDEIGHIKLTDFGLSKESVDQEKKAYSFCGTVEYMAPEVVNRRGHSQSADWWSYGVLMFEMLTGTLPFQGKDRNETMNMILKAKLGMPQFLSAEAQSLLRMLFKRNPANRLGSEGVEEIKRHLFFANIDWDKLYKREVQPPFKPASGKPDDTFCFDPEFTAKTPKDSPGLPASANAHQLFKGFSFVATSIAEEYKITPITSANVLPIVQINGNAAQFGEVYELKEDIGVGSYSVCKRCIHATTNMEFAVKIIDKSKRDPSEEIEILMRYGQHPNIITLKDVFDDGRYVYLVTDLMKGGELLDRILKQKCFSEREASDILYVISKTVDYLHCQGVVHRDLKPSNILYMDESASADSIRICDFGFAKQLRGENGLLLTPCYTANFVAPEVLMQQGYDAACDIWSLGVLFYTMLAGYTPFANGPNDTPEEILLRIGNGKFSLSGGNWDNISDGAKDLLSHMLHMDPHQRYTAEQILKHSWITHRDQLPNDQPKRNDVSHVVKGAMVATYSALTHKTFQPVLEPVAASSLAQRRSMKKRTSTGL
Sequence of Serine/threonine-protein kinase VRK2 (Homo sapiens) (Q86Y07 whole entry, the tested form may be a part): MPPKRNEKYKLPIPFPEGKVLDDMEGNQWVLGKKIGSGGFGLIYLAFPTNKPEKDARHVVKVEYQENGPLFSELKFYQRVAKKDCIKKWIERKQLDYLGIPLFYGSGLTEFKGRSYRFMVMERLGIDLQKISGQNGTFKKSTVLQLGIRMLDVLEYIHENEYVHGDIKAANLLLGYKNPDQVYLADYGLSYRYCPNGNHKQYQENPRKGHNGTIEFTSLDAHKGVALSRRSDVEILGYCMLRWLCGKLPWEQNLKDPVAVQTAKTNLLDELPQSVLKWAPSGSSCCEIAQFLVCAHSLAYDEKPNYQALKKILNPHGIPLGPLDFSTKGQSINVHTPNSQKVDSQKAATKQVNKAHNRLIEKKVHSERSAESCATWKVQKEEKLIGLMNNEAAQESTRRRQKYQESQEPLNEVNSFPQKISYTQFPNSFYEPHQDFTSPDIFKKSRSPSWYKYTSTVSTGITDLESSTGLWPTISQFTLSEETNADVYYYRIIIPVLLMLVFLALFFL

Work on `CN(C)C(=O)c1cc2cnc(Nc3ccc(NC(=O)CCCCCCCN=C=S)cc3)nc2n1C1CCCC1` yielded an inhibition [1] of 1%, an inhibition [2] of 43% and an inhibition [3] of 63%. For the same compound, the CLH [4] was 87 µL/min/mg, the inhibition [5] was 17% and the Activity (A549) was “Active”. For the same compound, the inhibition [6] was “Active”, the inhibition [7] was 22% and the inhibition [8] was 72%. It also gave an inhibition [9] of 38%, a viability at 1 µM (NCI-H1299 [10]) of 89.6% and an inhibition [11] of 0%. The inhibition [12] was 14%, the inhibition (NCI-H1299 [13]) was “Active” and the inhibition [14] was 17%. It also gave an inhibition [15] of 69%, an inhibition [16] of 3% and an inhibition [17] of 2%. The inhibition [18] was 12%, the inhibition [19] was 5% and the inhibition [20] was -10%. The inhibition [21] was 87% and the inhibition [22] was 13%.
